Consider two compounds from ChEMBL document CHEMBL3992497, “Synthesis, structure-activity relationships and biological evaluation of 7-phenyl-pyrroloquinolinone 3-amide derivatives as potent antimitotic agents” (Eur J Med Chem, 2017).

Each structure is given as a SMILES string. Calls of active or inactive are those of the source. The calls are words filed in the database; no cut-off is given here.

The test system of data set [1] is HeLa. In words: Antiproliferative activity against human HeLa cells after 72 hrs by MTT assay. The format is functional. The method, boiled down: (§1)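 Compounds from 10 mM DMSO stocks. Cells seeded at 8 × 10^3 per well and held 18 h at 37 °C in humidified 5% CO2. Medium was then replaced with fresh medium holding graded compound concentrations, in triplicate, for 72 h at 37 °C. Viability was read by MTT. GI50 is the concentration giving 50% inhibition of proliferation. Mean ± SE of ≥3 independent dose-response experiments.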

Data set [2] has as its system MV4-11. In words: Antiproliferative activity against human MV4-11 cells after 72 hrs by MTT assay. The class given is functional. As to conditions: MV4-11, 72 h. Summed up: as §1
In general terms: Tetrazolium assays rely on reduction of a dye to a coloured formazan, in cell work by metabolically active cells.

Data set [3] is described as follows: Metabolic stability in human liver microsomes assessed as parent compound remaining at 10 uM after 60 mins by fluorescence based HPLC analysis. The format is ADME, microsome. As to conditions: read-out: Stability. The method, boiled down: (§2)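 Compound at 10 μM final in 0.1 M KH2PO4 pH 7.4 with 1.0 mg/mL pooled mixed-gender human liver microsomes, without or with 1 mM NADPH; buffer-only controls. Started with microsomes after 3-min equilibration and run at 37 °C for 0–60 min. Stopped with ice-cold acetonitrile, centrifuged, supernatant run on C18 HPLC with fluorescence detection (ex 344/em 493 nm). % remaining from peak area versus 0 min. Mean ± SD, n = 3–4.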
(Liver microsomes are vesicles of endoplasmic reticulum, rich in cytochrome P450 enzymes.)

Data set [4] relates to THP-1. Kind of data set: Antiproliferative activity against human THP1 cells after 72 hrs by MTT assay. The class given is functional. As to conditions: THP-1, 72 h. Summed up: as §1
The species named for data set [5] is Bos taurus. In words: Inhibition of [3H]colchicine binding to bovine brain tubulin at 5 uM relative to control. Summed up: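 Reaction mixtures held 1 μM tubulin, 5 μM [3H]colchicine and 5 μM test compound. Inhibition of bound radiolabel measured relative to control.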
The test system of data set [6] is HL-60. In words: Antiproliferative activity against human HL60 cells after 72 hrs by MTT assay. The class given is functional. As to conditions: HL-60, 72 h. The method, boiled down:
as §1

Data set [7] relates to Jurkat. In words: Antiproliferative activity against human Jurkat cells after 72 hrs by MTT assay. The class given is functional. The method, boiled down: as §1
The test system of data set [8] is Liver. Kind of data set: Metabolic stability in human liver microsomes at 10 uM after 60 mins in presence of NADPH by fluorescence based HPLC analysis. The class given is ADME, microsome. As to conditions: 1 h. The method, boiled down:
as §2

The test system of data set [9] is A549. Kind of data set: Antiproliferative activity against human A549 cells after 72 hrs by MTT assay. As to conditions: A549, 72 h. The class given is functional. Summed up:
as §1

The subject of data set [10] is MCF7. In words: Antiproliferative activity against human MCF7 cells after 72 hrs by MTT assay. The class given is functional. As to conditions: MCF7, 72 h. Summed up: as §1
The test system of data set [11] is HeLa. In words: Induction of ROS generation in human HeLa cells at 10 to 100 nM after 24 to 48 hrs by H2-DCFDA staining based flow cytometry. The class given is functional, cell-based. The method, boiled down:
(§3)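 Cells exposed for 24 or 48 h at the indicated concentrations, then loaded with H2-DCFDA. ROS read as oxidised DCF fluorescence by flow cytometry. Mean ± SEM of three independent experiments.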

For data set [12], the system named is PBL. Kind of data set: Antiproliferative activity against human PBL after 72 hrs by MTT assay. The format is cell-based. Summed up: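 PBL from healthy donors separated on a Lymphoprep gradient, washed, and held overnight at 1.0 × 10^6 cells/mL in RPMI-1640 with 10% FBS. Non-adherent resting cells resuspended at 5 × 10^5 cells/mL without PHA. Graded compound concentrations for 72 h, then MTT. Mean ± SEM of three separate experiments.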

In data set [13] the test system is HeLa. Kind of data set: Cell cycle arrest in human HeLa cells assessed as accumulation at G2/M phase at 100 nM after 24 hrs by propidium iodide staining based flow cytometry relative to control. The class given is functional. The method, boiled down:
(§4)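 5 × 10^5 cells exposed to varying compound concentrations for 24 h. Cells collected, fixed in ice-cold 70% ethanol, and lysed in buffer with RNase A and 0.1% Triton X-100. PI-stained, then analysed by flow cytometry for phase distribution from DNA histograms. Mean of two independent experiments.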
On the technique in general: A flow cytometer gives signals particle by particle.

The test system of data set [14] is PBL. Kind of data set: Antiproliferative activity against phytohematoaglutinin-stimulated human PBL after 72 hrs by MTT assay. The class given is cell-based. Summed up:
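Donor PBL isolated on a Lymphoprep gradient and rested overnight in RPMI-1640 with 10% FBS. Non-adherent cells resuspended at 5 × 10^5 cells/mL in growth medium with 2.5 μg/mL PHA. Graded compound concentrations added; viability by MTT at 72 h. Mean ± SEM of three separate experiments.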

Data set [15] has as its system RS4-11. In words: Antiproliferative activity against human RS4:11 cells after 72 hrs by MTT assay. The format is functional. As to conditions: RS4-11, 72 h. The method, boiled down: as §1
Data set [16] in a line: Selectivity index, ratio of IC50 for phytohematoaglutinin-stimulated human PBL to GI50 for human Jurkat cells. Summed up: (§5)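 Ratio of two 72 h MTT viability values. Healthy-donor PBL were isolated on a density gradient, rested overnight, then seeded as non-adherent cells at 5 × 10^5 cells/mL with 2.5 μg/mL PHA and exposed to graded compound concentrations. Leukemia cells were grown in RPMI-1640 with 10% FBS, seeded at 8 × 10^3 cells/well, pre-incubated 18 h at 37 °C, and dosed in triplicate.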

Data set [17] deals with Jurkat. Kind of data set: Induction of ROS generation in human Jurkat cells at 10 to 100 nM after 24 to 48 hrs by H2-DCFDA staining based flow cytometry. The format is functional, cell-based. The method, boiled down: as §3
For data set [18], the system named is Jurkat. Kind of data set: Cell cycle arrest in human Jurkat cells assessed as accumulation at G2/M phase at 100 nM after 24 hrs by propidium iodide staining based flow cytometry relative to control. The class given is functional. Summed up:
as §4

The subject of data set [19] is Liver. Kind of data set: Drug metabolism in human liver microsomes assessed as 7-phenyl-3H-pyrrolo[3,2-f]quinolin-9(6H)-one formation at 10 uM after 60 mins by fluorescence based HPLC analysis. The class given is ADME, microsome. As to conditions: 1 h. The method, boiled down: as §2
Data set [20] concerns HeLa. In words: Cell cycle arrest in human HeLa cells assessed as reduction in G1 phase at 50 to 100 nM after 24 hrs by propidium iodide staining based flow cytometry relative to control. The class given is functional. Summed up: as §4
The nature of data set [21]: Selectivity index, ratio of IC50 for phytohematoaglutinin-stimulated human PBL to GI50 for human CCRF-CEM cells. The method, boiled down: as §5
In data set [22] the test system is SEM cells. In words: Antiproliferative activity against human SEM cells after 72 hrs by MTT assay. The format is functional. Summed up:
as §1

Data set [23] can be described thus: Inhibition of bovine brain tubulin assembly preincubated for 20 mins followed by GTP addition by turbidometric method. Details: species or system Bos taurus. The method, boiled down: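 Varying compound concentrations pre-incubated with 10 μM bovine brain tubulin in glutamate buffer at 30 °C, then chilled to 0 °C. GTP added to 0.4 mM final, mixture warmed to 30 °C, turbidity followed at 350 nm.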

The test system of data set [24] is HeLa. In words: Cell cycle arrest in human HeLa cells assessed as accumulation at G2/M phase after 24 hrs by propidium iodide staining based flow cytometry. The format is functional. Summed up:
as §4

Data set [25] concerns CCRF-CEM. Kind of data set: Antiproliferative activity against human CCRF-CEM cells after 72 hrs by MTT assay. The format is functional. The method, boiled down: as §1
Data set [26] relates to HeLa. In words: Cell cycle arrest in human HeLa cells assessed as reduction in S phase at 50 to 100 nM after 24 hrs by propidium iodide staining based flow cytometry relative to control. The format is functional. Summed up: as §4
The subject of data set [27] is Jurkat. Kind of data set: Cell cycle arrest in human Jurkat cells assessed as accumulation at G2/M phase after 24 hrs by propidium iodide staining based flow cytometry. The format is functional. The method, boiled down: as §4
Data set [28] deals with HT-29. In words: Antiproliferative activity against human HT-29 cells after 72 hrs by MTT assay. The class given is functional. As to conditions: HT-29, 72 h. Summed up: as §1
For data set [29], the system named is Liver. In words: Drug level in human liver microsomes treated with 3-Benzoyl-7-phenyl-6H-pyrrolo[3,2-f]quinolin-9-one at 10 uM after 60 mins by fluorescence based HPLC analysis. The class given is ADME, microsome. As to conditions: 1 h. The method, boiled down: as §2

Take `O=C(c1ccccc1)n1ccc2c3c(=O)cc(-c4ccccc4)[nH]c3ccc21`: the GI50 (in general, the concentration giving 50% growth inhibition) in data set [1] worked out at 0.2 nM; in [2], 2 nM; in [4] it was 5 nM; in data set [6], 2 nM; in data set [7] it was 16 nM; in data set [9], 10 nM. The GI50 in data set [10] came out at 0.2 nM; in data set [15] it was 0.3 nM; in [22], 0.9 nM; in data set [25], 12 nM; in [28], 0.1 nM. Also, the remaining at 1 h, 10 µM in data set [3] was > 60%. Also, the inhibition – broadly, the percentage by which the read-out fell short of the control – in data set [5] is 70%. The Stability entry in data set [8] was “Stable”. For the same compound, the result in [11], in [17], in data set [20] and in data set [26] was Active. In addition, the IC50 (as a rule, the point on the concentration scale where inhibition reaches its midpoint) in data set [12] was found to be 28000 nM; in data set [14], 15200 nM; in data set [23] it was 890 nM. In addition, the Activity was >50% in data set [13], >50% in data set [18], “Dose-dependent effect” in data set [24] and “Dose-dependent effect” in [27]. Moreover, the “Selectivity Index” value in data set [16] and in data set [21] was 1000 - 2000 throughout. Also, in data set [19], the Drug metabolism result is reported as “Metabolite_Detected”.
`O=c1cc(-c2ccccc2)[nH]c2ccc3[nH]ccc3c12`: the Drug metabolism result in data set [29] is reported as “Metabolite_Detected”.
